Experimental findings from ChEMBL document CHEMBL2434877, “Synthesis and SAR study of novel 3,3-diphenyl-1,3-dihydroindol-2-one derivatives as potent eIF2·GTP·Met-tRNAiMet ternary complex inhibitors” (Eur J Med Chem, 2013) are described below.

Calls of active or inactive are those of the source. No cut-off for these calls is given here.

A short description of assay [1]: Antiproliferative activity against human CRL2351 cells after 5 days by SRB assay. The class given is functional, cell-based. The settings on record: 120 h. An outline of the steps:
(§1)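 Adherent cells plated, allowed to settle overnight, then exposed 5 days to 0.54–20 µM compound. Fixed in cold 10% TCA (4 °C, 1 h), stained with 0.4% SRB in 1% acetic acid for 1 h, dye solubilized in 10 mM Tris pH 10, A490 read. Time-zero plates used for %T/C. IC50 is the 50% growth-inhibition concentration, mean of 2 experiments each in triplicate.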
In general terms: In SRB staining, fixed cells bind dye roughly in proportion to their protein.

Assay [2] in a line: Antiproliferative activity against human CRL2813 cells after 5 days by SRB assay. The class given is functional, cell-based. The settings on record: CRL2813, 120 h. The method in brief: as §1
The species entered for assay [3] is Mus musculus. The assay can be described thus: Inhibition of eIF2-GTP-Met-tRNAi (Met) in mouse KLN205 cells assessed as increase in ATF-4 expression at 10 to 80 uM by dual luciferase reporter gene assay. The class given is cell-based. An outline of the steps:
(§2)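 KLN-205 cells carry firefly luciferase fused to the ATF-4 5′UTR and renilla luciferase behind a uORF-free 5′UTR. Cells treated overnight with compound at 10, 20, 40 or 80 µM, then read with a glow-type dual luciferase kit. Firefly/renilla ratio corrected for the same ratio in DMSO wells on the same plate.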
In general terms: In a reporter assay the amount or activity of a reporter protein is the signal.

A short description of assay [4]: Antiproliferative activity against mouse KLN205 cells after 5 days by SRB assay. The class given is functional, cell-based. The settings on record: 120 h. The method in brief: as §1
Assay [5] is filed under the species Mus musculus. The assay can be described thus: Inhibition of eIF2-GTP-Met-tRNAi (Met) in mouse KLN205 cells assessed as increase in CHOP mRNA expression by qRT-PCR analysis relative to DMSO-treated control. The class given is cell-based. An outline of the steps:
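CHOP mRNA measured by PCR in KLN-205 cells, triplicate in at least two independent runs. Transcript quantities normalized to 18S rRNA and expressed as fold over DMSO control.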
(In general: In qPCR the cycle at which signal appears reflects the starting amount.)

Assay [6] is filed under the species Mus musculus. Nature of the assay: Inhibition of eIF2-GTP-Met-tRNAi (Met) in mouse KLN205 cells assessed as increase in ATF-4 expression at 40 uM by dual luciferase reporter gene assay relative to control. The class given is cell-based. An outline of the steps: as §2
The species named for assay [7] is Mus musculus. The assay can be described thus: Inhibition of eIF2-GTP-Met-tRNAi (Met) in mouse KLN205 cells assessed as increase in ATF-4 expression at 80 uM by dual luciferase reporter gene assay relative to control. The class given is cell-based. An outline of the steps:
as §2

Assay [8] concerns MCF7. The assay can be described thus: Antitumor activity against human MCF7 cells xenografted in mouse assessed as regression in tumor size at 140 mg/kg, sc bid for 3 weeks relative to control. The class given is functional. The note with it: route subcutaneous.

In the case of `COc1ccc(C2(c3cc(C(C)(C)C)ccc3O)C(=O)Nc3c2ccc(F)c3F)cc1` (racemic), the results for the IC50 in assay [1], in assay [2] and in assay [4] were 0.95 µM, 3 µM and 12.3 µM, respectively. The “ATF-4 reporter expression relative to DMSO control” value in assay [3] was “inactive”.
As for `CC(C)(C)c1ccc(O)c(C2(c3ccccc3)C(=O)Nc3ccc(OC(F)(F)F)cc32)c1` (racemic), the 50% inhibitory concentration (IC50) (in general, the concentration needed to halve the response being measured) was determined as 2.5 µM in assay [1], 1 µM in assay [2] and 8 µM in assay [4].
For `COc1ccc(C2(c3cc(C(C)(C)C)ccc3O)C(=O)Nc3ccccc32)cc1` (racemic), the fold change (FC) in assay [5] was found to be 4.09; in assay [6] it was 5.6. Further, the figures for the IC50 in assay [1], in assay [2] and in assay [4] were 2.65 µM, 2.75 µM and 15.7 µM, respectively.
As for `COC(=O)c1cccc2c1NC(=O)C2(c1ccc(OC)cc1)c1cc(C(C)(C)C)ccc1O` (racemic), the IC50 is 3.4 µM in assay [1], 12.2 µM in assay [2] and more than 20 µM in assay [4].
As for `CC(C)(C)c1ccc(OCCN2CCOCC2)c(C2(c3ccccc3)C(=O)Nc3ccccc32)c1` (racemic), the figures for the IC50 in assay [1], in assay [2] and in assay [4] were 3.35 µM, 2.4 µM and 6.8 µM, respectively.
Take `C#CCOc1ccc(C(C)(C)C)cc1C1(c2ccccc2)C(=O)Nc2ccccc21` (racemic): the 50% inhibitory concentration (IC50) in assay [1] was 17.5 µM; in assay [2] it was more than 20 µM; in assay [4] it was more than 20 µM.
As to `CC(C)(C)c1ccc(O)c(C2(c3cccnc3)C(=O)Nc3ccccc32)c1` (racemic), the half-maximal inhibitory concentration (IC50) is 6.4 µM in assay [1], 11.5 µM in assay [2] and more than 20 µM in assay [4].
Turning to `CC(C)(C)c1ccc(OCC(=O)O)c(C2(c3ccccc3)C(=O)Nc3ccccc32)c1` (racemic), the 50% inhibitory concentration (IC50) in assay [1], in assay [2] and in assay [4] was more than 20 µM in each case. Besides, in assay [3], the “ATF-4 reporter expression relative to DMSO control” value was “inactive”.
In the case of `COc1ccc(C2(c3cc(C(C)(C)C)ccc3OCCN3CCOCC3)C(=O)Nc3ccccc32)cc1` (racemic), the fold change (FC) in assay [5] worked out at 7.1; in assay [6] it was 6.3. Besides, the IC50 in assay [1] came to 2.65 µM; in assay [2], 2.4 µM; in assay [4], 4.3 µM.
Consider `CC(C)(C)c1ccc(O)c(C2(c3ccccc3)C(=O)Nc3ccc(-c4ccc(N5CCOCC5)nc4)cc32)c1` (configuration not stated), for which the fold change (FC) is 20.8 in assay [5] and 15.6 in assay [7]. Besides, the IC50 in assay [1] amounted to 1.8 µM; in assay [2], 2.5 µM; in assay [4] it was 13.3 µM.
In the case of `CC(C)(C)c1ccc(O)c(C2(c3ccccc3)C(=O)Nc3ccc4ncsc4c32)c1` (racemic), the results for the IC50 in assay [1], in assay [2] and in assay [4] were 2.2 µM, 0.95 µM and 8 µM, respectively. The “ATF-4 reporter expression relative to DMSO control” value in assay [3] was “inactive”.
With `CN(C)c1ccc(C2(c3cc(C(C)(C)C)ccc3OCCN3CCOCC3)C(=O)Nc3c2ccc(F)c3F)cc1` (racemic), the half-maximal inhibitory concentration (IC50) worked out at 4 µM in assay [1], 11 µM in assay [2] and 15.7 µM in assay [4].
For `CC(C)(C)c1ccc(O)c(C2(c3ccc(O)cc3)C(=O)Nc3ccccc32)c1` (configuration not stated), in that order: 2 µM, 4 µM and 17.3 µM.
For `COc1ccc(C2(c3cc(C(C)(C)C)ccc3OCCN3CCOCC3)C(=O)Nc3ccccc32)cc1F` (racemic), in that order: 2.5 µM, 2.7 µM and 3.4 µM.
As for `COc1ccc(C2(c3cc(C(C)(C)C)ccc3OCCN3CCOCC3)C(=O)Nc3ccc(OC(F)(F)F)cc32)cc1` (racemic), the fold change (FC) in assay [5] is 3.49; in assay [6] it was 5.11. Besides, the figures for the 50% inhibitory concentration (IC50) in assay [1], in assay [2] and in assay [4] were 2.9 µM, 1.9 µM and 9.3 µM, respectively.
Turning to `CN(C)c1ccc(C2(c3cc(C(C)(C)C)ccc3O)C(=O)Nc3ccccc32)cc1` (racemic), the half-inhibitory concentration (IC50) in assay [1] was 2.3 µM; in assay [2], 11 µM; in assay [4], 10.9 µM.
As for `CC(C)(C)c1ccc(OCCN2CCNCC2)c(C2(c3ccccc3)C(=O)Nc3ccccc32)c1` (racemic), the values for the IC50 in assay [1], in assay [2] and in assay [4] were 0.9 µM, 12.8 µM and 1.2 µM, respectively. Moreover, the “ATF-4 reporter expression relative to DMSO control” value in assay [3] is “inactive”.
Take `COc1ccc(C2(c3cc(C(C)(C)C)ccc3O)C(=O)Nc3ccc(OC)cc32)cc1` (racemic): the IC50 in assay [1] is 2.9 µM; in assay [2] it was 11.1 µM; in assay [4] it was 14.3 µM. Also, the “ATF-4 reporter expression relative to DMSO control” value in assay [3] was “inactive”.
Consider `CC(C)(C)c1ccc(O)c(C2(c3ccccc3)C(=O)Nc3ccccc32)c1` (configuration not stated), for which the figures for the fold change (FC) in assay [5] and in assay [6] were 3.77 and 3.7, respectively. Further, the IC50 was 3.4 µM in assay [1], 4.8 µM in assay [2] and 14.4 µM in assay [4]. Moreover, the Activity in assay [8] came out at 30%.
As for `COc1ccc(C2(c3cc(C(C)(C)C)ccc3OCCN3CCOCC3)C(=O)Nc3ccccc32)cc1OC` (racemic), the 50% inhibitory concentration (IC50) in assay [1], in assay [2] and in assay [4] was more than 20 µM throughout.
For `COC(=O)c1cccc2c1NC(=O)C2(c1ccc(OC)cc1)c1cc(C(C)(C)C)ccc1OCCN1CCOCC1` (racemic), the IC50 in assay [1] came to 16.3 µM; in assay [2], 14.6 µM; in assay [4], 17 µM. For the same molecule, in assay [3], the “ATF-4 reporter expression relative to DMSO control” value is “inactive”.
For the molecule `CC(C)(C)c1ccc(O)c(C2(c3ccccc3)C(=O)Nc3ccc(I)cc32)c1` (racemic), the values for the fold change (FC) in assay [5] and in assay [6] were 4.36 and 7.2, respectively. Besides, the results for the IC50 in assay [1], in assay [2] and in assay [4] were 3.5 µM, 2.8 µM and 14.9 µM, respectively.
Consider `CC(C)(C)c1ccc(O)c(C2(c3ccc(O)cc3)C(=O)Nc3c2ccc(F)c3F)c1` (configuration not stated), for which the fold change (FC) in assay [5] was found to be 3.09; in assay [6], 2.9. Besides, the concentration for half-maximal inhibition (IC50) was more than 20 µM in assay [1], 10.7 µM in assay [2] and 15.3 µM in assay [4].
As for `CN(C)CCOc1ccc(C(C)(C)C)cc1C1(c2ccccc2)C(=O)Nc2ccccc21` (racemic), the IC50 in assay [1] is 1.4 µM; in assay [2] it was 2.4 µM; in assay [4], 1.2 µM.
`CC(C)(C)c1ccc(O)c(C2(c3ccc(CN4CCOCC4)cc3)C(=O)Nc3ccccc32)c1` (racemic): the figures for the fold change (FC) in assay [5] and in assay [7] were 4.68 and 12.4, respectively. Further, the results for the IC50 in assay [1], in assay [2] and in assay [4] were 7.3 µM, 7.8 µM and 17.3 µM, respectively.
Turning to `Cc1cc(C2(c3cc(C(C)(C)C)ccc3O)C(=O)Nc3ccccc32)ccc1Cl` (racemic), the IC50 in assay [1] came to 2.9 µM; in assay [2], 2.9 µM; in assay [4] it was 4.3 µM.
Take `COc1ccc(C2(c3cc(C(C)(C)C)ccc3OCCN3CCOCC3)C(=O)Nc3ccc(OC)cc32)cc1` (racemic): the figures for the half-maximal inhibitory concentration (IC50) in assay [1], in assay [2] and in assay [4] were 4.5 µM, 2.9 µM and 2.75 µM, respectively.
As to `CN(C)c1ccc(C2(c3cc(C(C)(C)C)ccc3OCCN3CCOCC3)C(=O)Nc3ccccc32)cc1` (racemic), the fold change (FC) in assay [5] amounted to 4.15; in assay [6], 7.15. The 50% inhibitory concentration (IC50) in assay [1] came out at 4.7 µM; in assay [2], 7.5 µM; in assay [4], 2.2 µM.
Consider `COc1ccc(C2(c3cc(C(C)(C)C)ccc3OCCN3CCOCC3)C(=O)Nc3ccc(I)cc32)cc1` (racemic), for which the figures for the half-inhibitory concentration (IC50) in assay [1], in assay [2] and in assay [4] were 6.1 µM, 2.6 µM and 12 µM, respectively.
